Results reported in ChEMBL document CHEMBL4024725, “Design, synthesis, and biological evaluation of NAD(P)H: Quinone oxidoreductase (NQO1)-targeted oridonin prodrugs possessing indolequinone moiety for hypoxia-selective activation” (Eur J Med Chem, 2017).
Activity calls are given as the source filed them. The rule behind the calls is not given here.

Experiments:
[1] = target: NAD(P)H dehydrogenase [quinone] 1 (Homo sapiens) (UniProt P15559); assay: Substrate activity at recombinant human NQO1 expressed in Escherichia coli assessed as compound decomposition at […] in presence of NADH and FAD measured within 40 mins by HPLC analysis
Method in brief: (§1)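 Lyophilized human DT-diaphorase was used. Final mixture: 25 mM TRIS pH 7.4 buffer, 0.15 mM compound from a DMSO stock, 0.2 mM NADH, FAD (printed […]), and enzyme 2.0 mU/µL. Enzyme-free controls were included. Mixtures were stirred at 37 °C and monitored by C18 reversed-phase HPLC with methanol/water gradient starting 50:50 at 1 mL/min.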

[2] = target: NAD(P)H dehydrogenase [quinone] 1 (Homo sapiens) (UniProt P15559); assay: Substrate activity at recombinant human NQO1 expressed in Escherichia coli assessed as compound metabolized at […] in presence of NADH and FAD measured after 12 hrs by HPLC analysis; method in brief: as §1
[3] = Stability of the compound in TRIS buffer at pH 7.4 after 12 hrs by HPLC method; format: physicochemical; details: pH 7.4, 12 h; method in brief: as §1
NCI-H596 = assay: Induction of apoptosis in NQO1 deficient human NCI-H596 cells assessed as TUNEL positive cells at 0.25 to 1 uM by light microscopic analysis; format: functional, cell-based
Method in brief: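 Treated cells were fixed in 3.7% buffered formaldehyde for 10 min at room temperature and pretreated with H2O2. TdT end-labelling ran 1 h at 37 °C, followed by DAB for 10 min and methyl green counterstain. Dark-brown nuclei were counted by light microscopy among 100 random cells. Mean ± SD of three independent experiments.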

A549 [4] = assay: Disruption of mitochondrial membrane potential in human A549 cells assessed as collapse of mitochondrial membrane potential at 1 uM after 48 hrs by JC1 staining based flow cytometric method (reference value: 4.6%); format: functional
Method in brief: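 A549 cells were exposed to 0, 0.25, 0.5 or 1 µM. The legend gives 48 h and the methods give 36 h. Cells were loaded with 10 µg/mL JC-1 for 30 min at 37 °C and washed in PBS. The percentage with collapsed membrane potential was measured by flow cytometry, excitation 488 nm, emission 530 nm.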

A549 [5] = assay: Cell cycle arrest in human A549 cells expressing NQO1 assessed as accumulation at G2 phase at 0.125 uM after 48 hrs by propidium iodide staining based flow cytometric analysis (reference value: 12.65%); format: functional
A549 [6] = assay: Cell cycle arrest in human A549 cells expressing NQO1 assessed as accumulation at S phase at 0.25 uM after 48 hrs by propidium iodide staining based flow cytometric analysis (reference value: 32.51%); format: functional
A549 [7] = assay: Cell cycle arrest in human A549 cells expressing NQO1 assessed as accumulation at G1 phase at 0.5 uM after 48 hrs by propidium iodide staining based flow cytometric analysis (reference value: 54.84%); format: functional
A549 [8] = assay: Cell cycle arrest in human A549 cells expressing NQO1 assessed as accumulation at G2 phase at 0.5 uM after 48 hrs by propidium iodide staining based flow cytometric analysis (reference value: 12.65%); format: functional
A549 [9] = assay: Cell cycle arrest in human A549 cells expressing NQO1 assessed as accumulation at S phase at 0.5 uM after 48 hrs by propidium iodide staining based flow cytometric analysis (reference value: 32.51%); format: functional
A549 [10] = assay: Induction of apoptosis in human A549 cells expressing NQO1 assessed as increase in cleaved caspase-9 level after 48 hrs by Western blot analysis; format: functional, cell-based
Method in brief: (§2)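 A549 and H596 cells were treated 48 h with 0, 0.25, 0.5 or 1.0 µM, then lysed on ice and cleared at 13000g. Aliquots of 20 µg protein were separated by 8–12% SDS-PAGE and blotted to PVDF. Membranes were probed overnight at 4 °C with antibodies to caspase-3, -8, -9, cytochrome C, Bax and Bcl-xl, then HRP secondaries with ECL detection. β-actin served as loading control.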

A549 [11] = assay: Induction of apoptosis in human A549 cells expressing NQO1 assessed as increase in cytochrome C level after 48 hrs by Western blot analysis; format: functional, cell-based; method in brief: as §2
Mus musculus = assay: Toxicity in ICR mouse implanted with H22 cells assessed as body weight change at 20 mg/kg, iv administered once daily for 18 days measured every 2 days during compound dosing; format: organism-based; details: in vivo
Method in brief: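 Male ICR mice, five weeks old, bearing s.c. H22 flank tumours, were randomized 7 d after implantation into groups of 8. They received i.v. injections daily for 18 days in 10% DMF/2% poloxamer/88% saline vehicle, with saline controls. Body weights were recorded every 2 days.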

Sequence of NAD(P)H dehydrogenase [quinone] 1 (Homo sapiens) (P15559 whole entry): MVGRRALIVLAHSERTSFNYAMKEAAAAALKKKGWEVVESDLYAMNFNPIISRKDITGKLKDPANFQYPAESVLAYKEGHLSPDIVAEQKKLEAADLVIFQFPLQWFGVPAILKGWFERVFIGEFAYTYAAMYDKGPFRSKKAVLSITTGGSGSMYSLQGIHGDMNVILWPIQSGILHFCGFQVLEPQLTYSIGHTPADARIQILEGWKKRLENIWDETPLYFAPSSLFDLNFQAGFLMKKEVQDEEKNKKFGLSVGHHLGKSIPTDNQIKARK

Drug degradation [1]: Active
Drug metabolism [2]: 70%
Stability [3]: Stable
Compound: C=C1C(=O)[C@@]23C(=O)O[C@H]4CCC(C)(C)C5C(=O)OC[C@]54[C@H]2CC[C@@H]1[C@H]3OC(=O)CCCC(=O)OCc1cn(C)c2c1C(=O)C(OC)=CC2=O (stereo partly drawn)
Activity (NCI-H596): inactive
Activity (A549 [4]): 46.3%
Activity (A549 [5]): 14.74%
Activity (A549 [6]): 24.1%
Activity (A549 [7]): 56.25%
Activity (A549 [8]): 26.57%
Activity (A549 [9]): 17.18%
Activity (A549 [10]): Dose-dependent effect
Activity (A549 [11]): Dose-dependent effect
Activity (Mus musculus): Non-Toxic
